mIAP activ = mouse IAP activation; muIAP, CDP-Star luminescence, 30 min; stronger effect = higher value; 1 = vehicle-only enzyme signal, 0 = enzyme-free wells; activation factor at 10 µM; AID 2805; actives 0.24% (n = 330,000);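 active = activation factor of at least 2 at 20 µM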
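Assay system: mouse IAP enzyme / Compound: DMSO-dissolved test compounds / Timing: 30 min, room temperature / Measured by: luminescence from enzymatic CDP-Star hydrolysis / Control set: DMSO-only wells, enzyme-free buffer wells as negative control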
mIAP block = blocks mouse intestinal alkaline phosphatase; purified mouse IAP, CDP-Star luminescence, 30 min; inhibition, % at 10 µM; actives 0.2% (n = 330,000); AID 2806;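 active = inhibition of at least 40% at 10 µM in the primary screen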;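 note: plate controls were DMSO with enzyme for no effect and no enzyme wells for full effect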
hIAP block = human IAP inhibition; P09923; purified IAP, CDP-Star luminescence, 30 min; inhibition, % at 10 µM; actives 0.12% (n = 330,000); AID 2544;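 active = inhibition reaching a set limit with compound at 10 µM in the primary screen, cut at about 35% in these data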;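 note: plate controls were DMSO wells with enzyme for no effect and no-enzyme buffer wells for full effect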
Target sequence (P09923 whole entry, looked up): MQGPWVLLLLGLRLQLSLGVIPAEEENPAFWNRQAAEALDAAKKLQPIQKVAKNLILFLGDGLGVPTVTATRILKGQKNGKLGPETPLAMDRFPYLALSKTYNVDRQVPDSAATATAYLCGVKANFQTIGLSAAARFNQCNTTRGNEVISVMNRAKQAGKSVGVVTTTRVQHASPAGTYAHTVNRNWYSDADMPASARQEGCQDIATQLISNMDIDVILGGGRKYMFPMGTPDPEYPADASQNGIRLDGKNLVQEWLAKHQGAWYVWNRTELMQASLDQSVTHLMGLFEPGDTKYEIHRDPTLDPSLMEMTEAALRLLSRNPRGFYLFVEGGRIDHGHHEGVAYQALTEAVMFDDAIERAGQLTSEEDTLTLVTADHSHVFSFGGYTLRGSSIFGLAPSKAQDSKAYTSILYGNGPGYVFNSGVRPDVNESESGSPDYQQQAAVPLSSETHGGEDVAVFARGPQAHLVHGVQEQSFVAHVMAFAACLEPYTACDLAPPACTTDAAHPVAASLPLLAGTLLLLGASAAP
bIAP act = intestinal alkaline phosphatase (bovine) activation; AID 1016; purified bovine IAP, CDP-star luminescence, 30 min; stronger effect = higher value; fold of DMSO-control signal, blank-subtracted; actives 0.17% (n = 200,000); activation factor at 20 µM;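 active = activation factor of 2 or more at 20 µM, a signal rise over negative controls twice the positive control's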
bIAP inh = intestinal alkaline phosphatase (bovine) inhibition. purified bovine IAP, CDP-star luminescence, 30 min. inhibition, % at 20 µM. 190,000 tested, under 10 active. AID 1019;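 active = over 50% inhibition of intestinal alkaline phosphatase at 20 µM in the single-dose screen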
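Assay system: bovine IAP enzyme; medium: DEA buffer 100 mM, pH 9.8, with MgCl2 1.0 mM, ZnCl2 0.02 mM; doses: 20 µM single dose; incubation: enzyme reaction for 30 min at room temperature; detection: CDP-star luminescence signal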
hIAP activ = human IAP activation. P09923. purified human IAP, CDP-Star luminescence, 30 min; stronger effect = higher value; 1 = vehicle-only enzyme, 0 = enzyme-free background. activation factor at 10 µM. actives 0.16% (n = 330,000);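 active = activation factor of the enzyme at least 2-fold when tested at 20 µM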
Numbers without * were called inactive; x = not tested or not shown. An excerpt weighted towards active compounds, which were near 0.77% of everything screened.

SMILES | mIAP activ | mIAP block | hIAP block | bIAP act | bIAP inh | hIAP activ
CCn1c(C(O)c2ccc3c(c2)OCO3)nc2ccccc21 (centres undefined) | 1 | -2 | 9 | 2.5* | -154 | 0.91
CN(C)c1ccc(N=Cc2ccco2)cc1 | 0.86 | 14 | 10 | 0.8 | 21 | 0.9
COc1ccc(CCNC(=O)c2ccc(NS(=O)(=O)c3ccc4[nH]c(=O)[nH]c4c3)cc2)cc1 | 1 | -5 | -12 | x | x | 1.1
O=C1S/C(=C\C=C\c2ccco2)C(=O)N1c1ccc(O)cc1 | 0.2 | 80* | 1 | 1.6 | -59 | 0.99
COc1ccccc1CCNC(=O)c1ccc(NC(=O)CC2SC(N3CCCC3)=NC2=O)cc1 (centres undefined) | 1 | -2 | 0 | x | x | 0.99
N#CCC(=O)NNC(=S)NC(=O)C(c1ccccc1)c1ccccc1 | 0.91 | 10 | -53 | 1.6 | -64 | 1.5
CCCn1c(C(O)c2ccc3c(c2)OCO3)nc2ccccc21 (centres undefined) | 0.97 | 3 | -9 | 5.8* | -478 | 1.1
O=C(NCCCO)c1ccc2nc(-c3ccco3)c(-c3ccco3)nc2c1 | x | x | x | 1.3 | -25 | x
O=C(NCC1CCN(c2ccc(S(=O)(=O)N3CCOCC3)cc2)CC1)Nc1ccccc1 | 2.1* | -111 | -43 | x | x | 1.4
COc1ccc(OC)c(NC(=O)CSCc2cnn(-c3ccccc3)c2-n2cccc2)c1 | 0.99 | 1 | -6 | 0.9 | 5 | 1.1
Cc1cccc(NC(=O)CN(C)C(=O)C2CC2)c1C | 0.92 | 8 | -2 | x | x | 1
C/C=C1\NC(=O)[C@H](C)NC(=O)[C@@H](NC(=O)[C@@H](Cc2ccc(O)cc2)NC(=O)[C@@H](NC(=O)/C(C)=C/C)C(C)C)[C@@H](C)OC(=O)[C@H](CCCCc2ccc(O)cc2)NC(=O)[C@@H](CCC(=O)O)NC1=O | 1 | -1 | 10 | x | x | 0.9
Cc1cccc(NC(=S)NC(NC(=O)c2ccco2)C(Cl)(Cl)Cl)c1 (centres undefined) | 2* | -104 | -2 | 0.8 | 19 | 1
Cc1ccc(NC(=O)Nc2ccc(F)cc2)cc1Cl | 2* | -103 | -4 | 0.9 | 9 | 1
O=C(COc1cc(Cl)c(Cl)cc1Cl)NC(=O)Nc1ccc2c(c1)OCCO2 | 1 | -4 | 0 | 2.6* | -164 | 1
COc1ccc(NC(=O)Nc2ccc3c(c2)C(=O)N([C@H](C)CO)C[C@H](C)[C@@H](CN(C)S(=O)(=O)c2ccc(OC)cc2)O3)cc1 | 2.6* | -155 | 2 | x | x | 0.98
O=C1/C(=C/c2ccc(N3CCOCC3)o2)SC(=Nc2ccccc2)N1CCc1c[nH]c2ccccc12 | 0.88 | 12 | 43* | 0.6 | 40 | 0.57
COc1ccc(CN(CC2CCC(C(=O)O)CC2)C(=S)Nc2cccc(C)c2)cc1 (centres undefined) | 0.97 | 2 | 7 | 2.4* | -140 | 0.93
CCc1ccc(C(C(=O)NCc2ccc(OC)cc2)N(CCOC)C(=O)Cc2cccs2)cc1 (centres undefined) | 1.3 | -25 | 5 | 1.2 | -19 | 0.95
COc1ccc(CNC(=S)Nc2cccc(Cl)c2)cc1 | 2.7* | -172 | 17 | x | x | 0.83
CC(Cc1cccs1)NC(=S)Nc1ccccc1 (centres undefined) | 1.1 | -10 | 9 | 1 | 5 | 0.91
C[C@H](CO)N1C[C@H](C)[C@H](CN(C)Cc2ccccc2)Oc2ccc(NC(=O)Nc3ccc(F)cc3)cc2C1=O | 2.2* | -120 | -4 | x | x | 1
COc1ccc(N2CSC3=C(C#N)C(c4cccs4)CC(=O)N3C2)cc1 (centres undefined) | 0.56 | 44* | 24 | 1.1 | -10 | 0.76
S=C(NCc1ccc(Cl)cc1Cl)Nc1ccccc1 | 2.4* | -135 | -11 | 1.2 | -18 | 1.1
CCOC(=O)c1nncc(-c2ccccc2)n1 | 1 | 0 | -4 | x | x | 1
SMILES | mIAP activ | mIAP block | hIAP block | bIAP act | bIAP inh | hIAP activ
COc1c(O)ccc(/C=N\NC(=O)c2ccc3c(c2)OCO3)c1[N+](=O)[O-] | 0.94 | 6 | 2 | x | x | 0.98
CCN(CC(=O)Nc1c(F)cccc1F)C(=O)c1nc2nccc(C)n2n1 | 0.97 | 3 | 5 | x | x | 0.95
CCO[C@@H]1OC(C(N)=O)=C[C@H](C2CCCCC2)[C@H]1CCCO | 0.55 | 45* | -9 | x | x | 1.1
CCOC(=O)C[C@H]1c2ccccc2S(=O)(=O)N1c1ccccc1 | 1 | -3 | 8 | x | x | 0.92
Nc1ccc(S(=O)(=O)NNC(=O)C(=O)NNc2ccccn2)cc1 | 0.73 | 27 | -166 | 1.3 | -30 | 2.7*
O=C(NCCc1ccc(Cl)cc1Cl)C1=CC=CN2CCS(=O)(=O)N=C12 | 0.85 | 14 | 6 | x | x | 0.94
CC(C)(C)OC(=O)N1CCC(NC(=O)c2[nH]cnc2C(=O)Nc2ccc(Cl)cc2)CC1 | 0.97 | 3 | -65 | x | x | 1.6
O=C(N=Nc1c(O)[nH]c2ccccc12)c1cccc(S(=O)(=O)Nc2ccccc2Cl)c1 | 0.88 | 12 | -13 | 1.2 | -23 | 1.1
Cc1cc(NC(=O)COC(=O)C2CC2)ccc1Br | 1.2 | -15 | 2 | x | x | 0.98
CCOc1ccc(C2NC(=O)C(C#N)=C(S)N2c2cccc(C)c2)cc1OC (centres undefined) | 0.93 | 7 | 5 | 0.9 | 9 | 0.95
Cc1noc(C)c1C(=O)OCC(=O)NCc1ccc(Cl)cc1 | 1 | -3 | 6 | x | x | 0.94
Cc1cccc(NC(=O)COC(=O)c2ccccc2-c2nc3ccccc3s2)c1C | 1 | 0 | 11 | 5.2* | -421 | 0.89
Cc1ccc(/C=N/Nc2ncnc3nc[nH]c23)cc1 | 0.88 | 12 | -117 | x | x | 2.2*
CCCCOc1ccc(NC(=O)C(=O)NCCCn2ccnc2)cc1 | 0.89 | 11 | -12 | 1.3 | -25 | 1.1
Cn1cccc1CC(=O)NNC(=S)Nc1ccc(Cl)cc1 | 0.96 | 4 | -110 | 1 | -4 | 2.1*
Cc1ccc2nc(Cc3ccc(N)cc3)[nH]c2c1 | 1.2 | -16 | -13 | 1.1 | -11 | 1.1
Cc1ccsc1C(=O)OC(C)C(=O)NC1CCCCC1C (centres undefined) | 1 | -4 | -5 | x | x | 1
O=C(O)CCCCCn1c(O)c(C=C2N=c3ccccc3=N2)sc1=S | 0.6 | 40* | -30 | 0.8 | 24 | 1.3
Cc1cccc(Nc2nc(-c3ccc(O)c(O)c3)cs2)n1 | 0.67 | 33 | 20 | x | x | 0.81
COC(=O)c1ccc(NC(=S)NCCc2ccccc2C)cc1 | 2* | -100 | 5 | 0.9 | 5 | 0.95
CCOc1ccc(C(=S)N2CCCC2)c(OCC)c1 | 1 | -1 | 4 | x | x | 0.96
CC(NC(=S)Nc1ccc(OC(F)F)c(Cl)c1)C(C)(C)C (centres undefined) | 3.5* | -248 | -46 | 0.9 | 7 | 1.5
COCc1c(C(=O)N/N=C/c2cccc3ccccc23)nnn1-c1nonc1N | 1.1 | -7 | -1 | 1.1 | -6 | 1
S=C(NCCC(c1ccccc1)c1ccccc1)Nc1ccccc1Cl | 6* | -499 | 6 | 1.7 | -66 | 0.94

Assay outcomes from PubChem.
